The sample as a whole holds a higher share of hits than the screen did.
ROMK primary – ROMK potassium channel modulators, primary screen, cell-based, thallium flux, MLSMR library | Tet-inducible ROMK, thallium flux fluorescence; actives lie on both sides | B-score at 10 µM | 130,000 tested, 2% active | AID 1918, 2009;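 active = signal ratio slope over the read window, or its plate-corrected B-score, at least 3 SD from the plate mean, either direction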;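 also: B-score of the F/F0 ratio slope over 7 to 12 s after thallium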
Target sequence (P48048 whole entry, looked up): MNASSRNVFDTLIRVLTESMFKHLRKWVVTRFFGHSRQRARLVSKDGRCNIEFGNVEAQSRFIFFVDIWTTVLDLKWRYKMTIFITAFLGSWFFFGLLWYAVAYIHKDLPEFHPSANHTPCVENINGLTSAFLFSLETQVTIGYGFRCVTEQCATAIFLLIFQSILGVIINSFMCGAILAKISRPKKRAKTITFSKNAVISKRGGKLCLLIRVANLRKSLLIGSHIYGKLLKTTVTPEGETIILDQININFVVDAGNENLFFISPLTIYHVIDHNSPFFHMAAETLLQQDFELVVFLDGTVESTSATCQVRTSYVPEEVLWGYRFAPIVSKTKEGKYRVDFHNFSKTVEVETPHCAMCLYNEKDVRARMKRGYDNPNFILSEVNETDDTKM
Pf gamet viab – late stage P. falciparum gametocyte viability inhibitors, primary screen, ATP luminescence, HTS; P. falciparum stage V gametocytes, 24 h; inhibition, % at 10.9 µM; 150,000 tested, 0.065% active;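 active = inhibition above the mean plus 3 SD of compounds within the control limits, set per campaign, cut at about 38% in these data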;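 also: 0% = DMSO wells and 100% = medium only without gametocytes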
Biofilm kill mix – clotrimazole potentiators killing C. albicans biofilm, primary screen, 4-compound mixtures; C. albicans biofilm persisters + clotrimazole, fluorescence viability; primary screen in compound mixtures of four per well; inhibition, % at 7.6 µM; 120,000 tested, 0.02% active; AID 1242, 2008;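 active = inhibition above 30.3% in the primary screen of four-compound pools, then above 30% when the compound was retested; inconclusive = passed the primary limit but could not be retested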;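 also: compounds exposed to preformed 24 h biofilms for 48 h; 0% = untreated biofilm control and 100% = clotrimazole plus chlorhexidine kill blank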
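Test system: C. albicans biofilms. Buffer or medium: RPMI/MOPS medium, pH 7.0. Timing: 48 h compound exposure at 37 °C. Technique: Alamar Blue fluorescence. Evaluation: percent inhibition of biofilm viability.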
ROMK hit retest – ROMK channel modulator hit retest, confirmation, cell-based, thallium flux, duplicate, resupplied hits. normalized thallium flux (F/F0 slope) at 10 µM. fluorescence ratio; stronger effect = lower value. 3,000 tested, 54% active. shares compounds with ROMK primary;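 active = Flux at 10 µM at least 3 SD below or above vehicle control mean in one or both replicates; inconclusive = no clear call, values can overlap the other calls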
* marks the source's active call; other numbers are inactive results; ? = inconclusive; · = no result shown.

SMILES	ROMK primary	Pf gamet viab	Biofilm kill mix	ROMK hit retest
CCOc1ccsc1C(=O)OC	·	16	35	·
Cc1cc(-c2nnc(CCC(=O)N3CCN(Cc4cccnc4)CC3)o2)c(C)o1	0.39	1	11	·
O=C(Cc1ccccc1)Nc1cccc(-c2nnc(-c3ccco3)o2)c1	-1.5	17	·	·
Cc1c(C)n(CC(O)CNc2ccccc2)c2ccccc12 (stereo not drawn)	0.045	-6	5	·
c1ccc(-n2nnnc2Cc2nnnn2-c2ccccc2)cc1	0.56	0	10	·
COC(=O)C[C@H]1c2cc(C(F)(F)F)ccc2S(=O)(=O)N1Cc1ccc(OC)cc1	·	3	·	·
CN(Cc1ccccc1)c1ccc2nnc(-c3ccccc3)n2n1	-3.7*	·	-1	0.065*
CC(C)=CCC/C(C)=C/CCC(C)NCCN1CCNCC1 (stereo not drawn)	-3.3*	·	·	0.054*
O=C1Nc2ccccc2/C1=C/c1cccnc1	-1.8	-62	14	·
COc1cccc(C2CC(c3ccccc3)=NN2S(=O)(=O)c2ccc(C)cc2)c1OC (stereo not drawn)	-8.1*	3	7	·
Oc1cccc(NC(=S)N=Nc2c(O)[nH]c3ccccc23)c1	0.18	11	11	·
CCCN1C(=O)/C(=C/c2ccco2)SC1=Nc1ccc(OC)cc1	-0.0053	·	·	·
COCCNC(=O)c1ccccc1NC(=O)c1ccccc1SC	3.2*	-28	9	0.084
O=C(CCN1C(=O)C2C3C=CC(C3)C2C1=O)N1CCN(c2ccc(F)cc2)CC1 (stereo not drawn)	·	1	·	·
c1ccc(-c2ccc3c(c2)NCCN3)cc1	·	·	19	·
O=C(O)c1ccc(-c2nc(-c3ccccc3)cs2)cc1	-0.92	9	17	·
O=C(O)c1ccccc1Nc1cc(Cl)c2nonc2c1[N+](=O)[O-]	·	19	·	·
CC1=NN(c2ccccc2)C(=O)/C1=C\C=C1\N(C)c2ccccc2C1(C)C	·	-9	17	0.063*
N/C(CC(=O)NC1CCCCC1)=N\OCC(=O)Nc1ccc(Cl)c(Cl)c1	·	9	14	·
COc1ccc(N2C(=O)CC2(/C=C/c2ccccc2OC)C(=O)NC2CCCC2)cc1 (stereo not drawn)	-4.7*	·	14	0.054*
CCOC(=O)NC(Nc1sc2c(c1C(=O)OC)CCN(C)C2)(C(F)(F)F)C(F)(F)F	-0.04	·	·	0.076
Fc1cnc(N/N=C/c2ccc(-c3ccc(Br)cc3)o2)nc1N1CCOCC1	·	8	8	·
O=C(O)C[C@H]1c2cc(C(F)(F)F)ccc2S(=O)(=O)N1Cc1ccccc1	·	-6	·	·
CC1C/C(=C/c2ccccn2)C(=O)/C(=C/c2ccccn2)C1 (stereo not drawn)	-4.7*	·	7	·
CCN1CCS/C1=C/C=C/C1=[N+](CC)CCS1	-1.4	·	9	·
SMILES	ROMK primary	Pf gamet viab	Biofilm kill mix	ROMK hit retest
CC1=NOC(=O)/C1=C/c1ccc(N(C)C)cc1	·	4	·	?
Cc1cc(NC(=O)CN2C(=O)/C(=C/c3cccc(Br)c3)SC2=S)no1	-4.2*	6	8	0.081
CCCOc1nc2ccccc2cc1/C=C/C(=O)O	0.44	-36	15	·
CC(C)(C)CC(=O)NCCc1csc(-c2ccccc2)n1	0.2	-34	15	·
CN(C)c1ccc(/C=C/C(=O)c2c(O)c3ccccc3oc2=O)cc1	·	-2	12	·
Cc1cc(NCCCn2ccnc2)n2ncc(-c3ccccc3)c2n1	-3.3*	·	·	0.073
Cc1nnc(N/N=C/c2ccc(-c3ccccc3F)o2)n1N	-2.5*	-4	-5	0.059*
O=C(NNC(=O)C(c1ccccc1)c1ccccc1)c1ccccn1	0.17	-2	5	·
CCC(=O)c1ccc(N2CCN(C(=O)COc3ccc(F)cc3)CC2)c(F)c1	-1.8	·	·	·
CCOC(=O)c1c(NC(=S)Nc2ccccc2)sc2c1CCN(CCc1ccccc1)C2	·	·	·	0.061*
CC(=C\c1ccccc1)/C=C1/SC(=S)N(C(C(=O)O)C(C)C)C1=O (stereo not drawn)	·	16	3	0.089
COc1ccc(CNC(=O)C(c2ccco2)N(C(=O)CNS(=O)(=O)c2ccccc2)c2ccccc2C)cc1 (stereo not drawn)	-5*	1	18	0.045*
O=C(CN1CCN(Cc2ccccc2)CC1)Nc1ccc([N+](=O)[O-])cc1C(=O)Nc1ccccc1F	·	-3	4	0.058*
CCNC(=O)CN1C(=O)NC(Cc2ccccc2)(Cc2ccccc2)C1=O	0.032	8	11	·
COc1ccc(/C=C/C(=O)Nc2c(C)nn(C)c2C)cc1COc1ccc(Cl)cc1Br	0.39	-19	22	·
COc1ccc(NC(=O)N(Cc2cc3cc(C)ccc3[nH]c2=O)CC2CCCO2)cc1 (stereo not drawn)	0.49	-23	18	·
O=C(Nc1ccc(Cl)cc1)Nc1ccc(Cl)c(Cl)c1	·	-16	·	·
COc1cc(S(=O)(=O)n2nnc3ccccc32)c(OC)cc1Cl	-2.3*	·	14	·
O=C(N[C@@H](Cc1ccccc1)C(=O)NC1CCCCCC1)c1ccco1	-0.26	-8	·	·
CC1=NN(C(=O)c2ccccc2C)C(O)(c2ccc(Cl)cc2)C1 (stereo not drawn)	·	10	·	·
O=C(COC(=O)c1ccc(F)c(S(=O)(=O)N2CCCCC2)c1)NCc1ccc(F)cc1	1.4	21	-4	·
COc1ccccc1N(CC(O)Cn1ccnc1C)S(=O)(=O)c1ccc(C)cc1 (stereo not drawn)	-0.53	·	23	·
CCOC(=O)COc1ccc(/C=C2\NC(=S)N(CC)C2=O)cc1	-0.8	13	10	·
O=C(CNS(=O)(=O)c1ccc(Br)s1)NC1CCCc2ccccc21 (stereo not drawn)	-3.8*	6	3	0.067*
O=C1C=C(O)c2cccc3cccc1c23	·	-19	·	·
SMILES	ROMK primary	Pf gamet viab	Biofilm kill mix	ROMK hit retest
CC(=O)Nc1ccc(NC(=O)Cn2cnc3c(cnn3C(C)(C)C)c2=O)cc1	0.0017	·	·	·
CCCN1C(=O)/C(=C\C=C2\N(CC)c3ccccc3C2(C)C)SC1=S	-7.5*	5	18	0.053*
Cc1ccccc1NC(=O)CN1CCN(Cc2ccccc2)CC1	·	2	·	·
Cc1cc(C)c(NC(=O)C2CCN(c3cnccn3)CC2)c(C)c1	-0.049	-4	7	·
COc1cccc(NS(=O)(=O)c2ccc(NC(C)=O)cc2)c1	-2.1*	·	·	0.08
CC(C)(C)C1C/C(=C/c2ccccn2)C(=O)/C(=C/c2ccccn2)C1 (stereo not drawn)	-0.93	·	?	·
CN(C)S(=O)(=O)Nc1cc(Cl)cc(Cl)c1	-1.2	·	15	·
Cc1cccc(CN2CCN(Cc3cccc(-n4cccn4)c3)CC2CCO)n1 (stereo not drawn)	0.011	-5	9	·
CCCS(=O)(=O)c1c(S(=O)(=O)CCC)c2ccc(C(N)=O)cn2c1C(=O)c1ccc(OC)cc1	-2.7	-17	11	0.061*
O=C(NCCC1=CCCCC1)c1cc(-c2ccccn2)nc2ccccc12	0.73	3	3	·
O=C(Nc1nccs1)Oc1ccccc1	1.7	-14	·	·
COc1ccc(NC2c3ccccc3C(=O)N2Cc2ccc3c(c2)OCO3)cc1 (stereo not drawn)	·	-8	20	·
CC(C)c1ccc(/C=N/Nc2cc(N3CCOCC3)nc(N3CCOCC3)n2)cc1	-0.24	·	9	·
